This passage reports IC50 results from ChEMBL document CHEMBL1131521, “Structure-activity relationships for 1-phenylbenzimidazoles as selective ATP site inhibitors of the platelet-derived growth factor receptor” (J Med Chem, 1998).

Each structure is given as a SMILES string.

For test [1], the target named is Platelet-derived growth factor receptor beta (Mus musculus, UniProt P05622). Description: Inhibition of phosphorylation of a random glutamate/tyrosine copolymer in lysates of transfected Sf9 insect cells overexpressing mouse platelet-derived growth factor receptor beta. A digest of the protocol: (§1)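 Kinase source was lysate of transfected Sf9 insect cells overexpressing the receptor. Substrate was a random glutamate/tyrosine (4:1) copolymer, and the read-out was its phosphorylation. IC50 was the drug concentration (µM) giving inhibition.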
Sequence of Platelet-derived growth factor receptor beta (P05622 whole entry): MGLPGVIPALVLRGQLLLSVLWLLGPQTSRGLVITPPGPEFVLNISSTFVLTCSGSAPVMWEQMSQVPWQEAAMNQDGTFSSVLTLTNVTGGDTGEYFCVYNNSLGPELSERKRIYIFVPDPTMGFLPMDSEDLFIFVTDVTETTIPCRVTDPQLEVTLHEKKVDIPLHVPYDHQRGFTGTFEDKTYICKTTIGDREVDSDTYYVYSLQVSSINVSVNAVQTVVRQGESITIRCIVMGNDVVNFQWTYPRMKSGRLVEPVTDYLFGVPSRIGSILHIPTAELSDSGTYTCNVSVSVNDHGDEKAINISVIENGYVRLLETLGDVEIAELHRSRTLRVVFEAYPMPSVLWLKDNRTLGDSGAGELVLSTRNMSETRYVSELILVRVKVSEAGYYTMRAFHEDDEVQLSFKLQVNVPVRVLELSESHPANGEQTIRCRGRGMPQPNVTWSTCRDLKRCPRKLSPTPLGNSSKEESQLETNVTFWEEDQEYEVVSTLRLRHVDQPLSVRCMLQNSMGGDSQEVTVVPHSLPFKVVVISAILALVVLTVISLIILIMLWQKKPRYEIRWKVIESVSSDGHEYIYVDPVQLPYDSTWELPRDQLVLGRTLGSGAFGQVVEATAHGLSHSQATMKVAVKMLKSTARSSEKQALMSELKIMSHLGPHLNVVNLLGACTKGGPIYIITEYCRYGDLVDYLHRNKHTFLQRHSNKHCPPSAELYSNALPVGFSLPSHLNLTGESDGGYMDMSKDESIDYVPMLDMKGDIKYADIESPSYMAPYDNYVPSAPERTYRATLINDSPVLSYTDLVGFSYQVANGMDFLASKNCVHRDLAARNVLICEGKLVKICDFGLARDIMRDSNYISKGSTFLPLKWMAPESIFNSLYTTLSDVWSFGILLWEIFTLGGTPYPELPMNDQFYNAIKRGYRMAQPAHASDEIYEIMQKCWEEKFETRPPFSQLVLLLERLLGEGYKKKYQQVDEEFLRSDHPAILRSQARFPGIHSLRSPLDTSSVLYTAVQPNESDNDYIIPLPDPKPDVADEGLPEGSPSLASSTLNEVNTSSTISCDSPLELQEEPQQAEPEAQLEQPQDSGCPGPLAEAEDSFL

In test [2] the target is Fibroblast growth factor receptor 1 (Homo sapiens, UniProt P11362). The test is described as follows: Inhibition of phosphorylation of a random glutamate/tyrosine copolymer in lysates of transfected Sf9 insect cells overexpressing human fibroblast growth factor receptor 1. In outline: as §1
Sequence of Fibroblast growth factor receptor 1 (P11362 whole entry): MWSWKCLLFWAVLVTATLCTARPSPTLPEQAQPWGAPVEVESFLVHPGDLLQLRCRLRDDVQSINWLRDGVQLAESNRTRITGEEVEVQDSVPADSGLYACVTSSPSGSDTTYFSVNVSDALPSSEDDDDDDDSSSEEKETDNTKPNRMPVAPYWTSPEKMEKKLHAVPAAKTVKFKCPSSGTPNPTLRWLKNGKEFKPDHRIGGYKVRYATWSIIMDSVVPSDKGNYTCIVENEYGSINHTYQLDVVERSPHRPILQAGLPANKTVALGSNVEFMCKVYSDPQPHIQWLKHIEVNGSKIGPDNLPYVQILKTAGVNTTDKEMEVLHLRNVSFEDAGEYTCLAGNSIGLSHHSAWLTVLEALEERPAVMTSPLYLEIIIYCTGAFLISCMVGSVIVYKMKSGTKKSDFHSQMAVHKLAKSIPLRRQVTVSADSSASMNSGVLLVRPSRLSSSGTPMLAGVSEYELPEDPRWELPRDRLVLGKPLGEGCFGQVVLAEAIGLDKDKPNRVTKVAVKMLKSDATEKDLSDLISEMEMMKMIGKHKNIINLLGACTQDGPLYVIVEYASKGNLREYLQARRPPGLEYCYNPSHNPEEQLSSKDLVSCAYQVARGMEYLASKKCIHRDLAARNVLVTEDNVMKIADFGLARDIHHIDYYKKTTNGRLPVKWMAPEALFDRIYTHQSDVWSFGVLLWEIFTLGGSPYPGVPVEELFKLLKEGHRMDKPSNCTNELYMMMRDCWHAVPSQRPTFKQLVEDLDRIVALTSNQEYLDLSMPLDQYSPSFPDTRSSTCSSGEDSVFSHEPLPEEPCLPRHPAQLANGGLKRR
Test [3] deals with Platelet-derived growth factor receptor (PDGFr) (Rattus norvegicus, UniProt P20786+Q05030). Description: Inhibition of PDGF-stimulated Platelet-derived growth factor receptor autophosphorylation in rat aorta vascular smooth muscle cells. Type of test: functional. In outline:
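Rat aortic vascular smooth muscle cells, serum-starved, were exposed to compound for 2 h before stimulation with PDGF-BB at 25 ng/mL. Cell lysates or immunoprecipitates were analysed by Western blot with anti-phosphotyrosine antibody.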

As for `O=C(O)c1ccc2ncn(-c3ccccc3)c2c1`, the half-maximal inhibitory concentration (IC50) in test [1] and in test [2] was 50 µM throughout.
In the case of `COc1cccc2c1ncn2-c1ccccc1`, the IC50 in test [1] is 50 µM; in test [2] it was above 50 µM.
`NC(=O)c1cccc2c1ncn2-c1ccccc1`: the half-maximal inhibitory concentration (IC50) in test [1] and in test [2] was above 50 µM in each case.
For `Cc1cccc2c1ncn2-c1ccccc1`, the IC50 in test [1] and in test [2] was above 50 µM each time.
For the molecule `c1ccc(-n2ccc3ccccc32)cc1`, the IC50 in test [1] and in test [2] was above 50 µM throughout.
For the molecule `CC(=O)c1ccc2c(c1)ncn2-c1ccccc1`, in test [1], the IC50 was 0.86 µM.
In the case of `Clc1cccc(-n2cnc3ccccc32)c1`, the half-inhibitory concentration (IC50) in test [1] came to 47 µM; in test [2] it was 50 µM.
The corresponding values for `O=C(O)c1cccc(-n2cnc3ccccc32)c1` are above 50 µM and above 50 µM.
The corresponding values for `O=[N+]([O-])c1cccc2c1ncn2-c1ccccc1` are above 50 µM and above 50 µM.
The corresponding values for `O=C(O)c1cccc2c1ncn2-c1ccccc1` are above 50 µM and above 50 µM.
For the molecule `O=Cc1ccccc1-n1cnc2ccccc21`, the IC50 in test [1] and in test [2] was above 50 µM in each case.
On to `Cc1nc2ccccc2n1-c1ccccc1`, for which the IC50 in test [1] and in test [2] was above 50 µM in each case.
As for `O=[N+]([O-])c1cccc2ncn(-c3ccccc3)c12`, the IC50 in test [1] is above 50 µM; in test [2], 40 µM.
The corresponding values for `Clc1cccc2ncn(-c3ccccc3)c12` are above 50 µM and above 50 µM.
Take `Oc1nc2ccccc2n1-c1ccccc1`: the IC50 in test [1] and in test [2] was above 50 µM each time.
Turning to `NC(=O)c1cccc2ncn(-c3ccccc3)c12`, the IC50 in test [1] and in test [2] was above 50 µM throughout.
For the molecule `c1ccc(-n2ncc3ccccc32)cc1`, the 50% inhibitory concentration (IC50) in test [1] and in test [2] was above 50 µM in each case.
In test [2], `O=Cc1cccc(-n2cnc3ccccc32)c1` gave an IC50 of 50 µM.
`O=C(O)c1ccccc1-n1cnc2ccccc21`: the 50% inhibitory concentration (IC50) in test [1] and in test [2] was above 50 µM in each case.
With `Cc1ccc2c(c1)ncn2-c1ccccc1`, in test [2], the IC50 was found to be 50 µM.
In the case of `Nc1ccc2ncn(-c3ccccc3)c2c1`, the IC50 in test [1] was 23 µM; in test [2], above 50 µM.
For the molecule `COC(=O)c1ccc2c(c1)ncn2-c1ccccc1`, the IC50 in test [3] was determined as 0.15 µM; in test [1], 0.83 µM.
In the case of `COc1ccc(-n2cnc3ccccc32)cc1`, the IC50 in test [1] is 13 µM; in test [2] it was above 50 µM.
In test [2], `Oc1ccc2ncn(-c3ccccc3)c2c1` had an IC50 above 50 µM.
With `c1ccc(-n2cnc3cccnc32)cc1`, the IC50 is 28 µM in test [1] and above 50 µM in test [2].
The corresponding values for `Cc1ccccc1-n1cnc2ccccc21` are above 50 µM and above 50 µM.
The corresponding values for `O=[N+]([O-])c1ccc2c(c1)ncn2-c1ccccc1` are 16 µM and above 50 µM.
The corresponding values for `c1ccc(-n2nnc3ccccc32)cc1` are above 50 µM and above 50 µM.
As to `Clc1ccc2ncn(-c3ccccc3)c2c1`, the IC50 in test [2] was above 50 µM.
Turning to `Nc1ccccc1-n1cnc2ccccc21`, the IC50 in test [1] and in test [2] was above 50 µM in each case.
For `Clc1ccccc1-n1cnc2ccccc21`, the IC50 in test [1] and in test [2] was above 50 µM in each case.
`CC(=O)c1ccccc1-n1cnc2ccccc21`: the IC50 in test [1] and in test [2] was above 50 µM throughout.
Regarding `O=Cc1ccc(-n2cnc3ccccc32)cc1`, the IC50 in test [1] is 13 µM; in test [2], above 50 µM.
The corresponding values for `COc1cccc2ncn(-c3ccccc3)c12` are 37 µM and 50 µM.
The corresponding values for `Cc1cccc2ncn(-c3ccccc3)c12` are above 50 µM and above 50 µM.
The corresponding values for `c1ccc(-c2nc3ccccc3[nH]2)cc1` are above 50 µM and above 50 µM.
Consider `c1cncc(-n2cnc3ccccc32)c1`, for which the IC50 in test [1] and in test [2] was above 50 µM throughout.
`O=C(c1ccccc1)n1cnc2ccccc21`: the IC50 in test [1] and in test [2] was above 50 µM each time.
Turning to `Clc1ccc(-n2cnc3ccccc32)cc1`, the IC50 in test [1] was 50 µM; in test [2] it was above 50 µM.
The corresponding values for `CC(=O)c1ccc(-n2cnc3ccccc32)cc1` are 24 µM and above 50 µM.
The corresponding values for `NC(=O)c1ccccc1-n1cnc2ccccc21` are above 50 µM and above 50 µM.
Take `COC(=O)c1cccc2ncn(-c3ccccc3)c12`: the IC50 in test [1] and in test [2] was above 50 µM in each case.
On to `COC(=O)c1cccc2c1ncn2-c1ccccc1`, for which the IC50 in test [1] and in test [2] was above 50 µM each time.
Consider `CC(=O)c1cccc(-n2cnc3ccccc32)c1`, for which the results for the IC50 in test [1] and in test [2] were 19 µM and above 50 µM, respectively.
The corresponding values for `c1ccc(-n2cnc3ccccc32)nc1` are above 50 µM and above 50 µM.
Take `Nc1cccc(-n2cnc3ccccc32)c1`: the IC50 in test [2] is above 50 µM.
On to `c1ccc(-n2cnc3ccccc32)cc1`, for which the values for the IC50 in test [3] and in test [2] were 2.3 µM and above 50 µM, respectively.
On to `O=C(O)c1ccc(-n2cnc3ccccc32)cc1`, for which the IC50 in test [1] and in test [2] was above 50 µM in each case.
For `NC(=O)c1ccc(-n2cnc3ccccc32)cc1`, the half-inhibitory concentration (IC50) in test [1] is 23 µM; in test [2] it was above 50 µM.
The corresponding values for `COc1ccccc1-n1cnc2ccccc21` are above 50 µM and above 50 µM.
The corresponding values for `O=[N+]([O-])c1ccc(-n2cnc3ccccc32)cc1` are 30 µM and above 50 µM.
As for `Cc1cccc(-n2cnc3ccccc32)c1`, the IC50 is 28 µM in test [1] and above 50 µM in test [2].
The corresponding values for `COc1cccc(-n2cnc3ccccc32)c1` are 25 µM and 50 µM.
Turning to `Nc1ccc(-n2cnc3ccccc32)cc1`, the IC50 was 2 µM in test [3] and above 50 µM in test [2].
As to `c1ccc(Cn2cnc3ccccc32)cc1`, the IC50 in test [1] and in test [2] was above 50 µM in each case.
With `O=C(O)c1cccc2ncn(-c3ccccc3)c12`, the half-maximal inhibitory concentration (IC50) in test [1] and in test [2] was above 50 µM each time.
Regarding `Cc1ccc(-n2cnc3ccccc32)cc1`, the IC50 in test [1] and in test [2] was above 50 µM throughout.
In the case of `Cc1ccc2ncn(-c3ccccc3)c2c1`, the results for the concentration for half-maximal inhibition (IC50) in test [1] and in test [2] were 40 µM and above 50 µM, respectively.
The corresponding values for `Clc1cccc2c1ncn2-c1ccccc1` are above 50 µM and above 50 µM.
The corresponding values for `O=[N+]([O-])c1ccccc1-n1cnc2ccccc21` are above 50 µM and above 50 µM.
The corresponding values for `N#Cc1cccc(-n2cnc3ccccc32)c1` are above 50 µM and above 50 µM.
For the molecule `COc1ccc2ncn(-c3ccccc3)c2c1`, the IC50 in test [3] was above 10 µM; in test [2], above 50 µM.
In the case of `Nc1nc2ccccc2n1-c1ccccc1`, the IC50 in test [1] and in test [2] was above 50 µM throughout.
Consider `N#Cc1ccc(-n2cnc3ccccc32)cc1`, for which the IC50 in test [1] is 16 µM; in test [2], above 50 µM.
The corresponding values for `NC(=O)c1ccc2ncn(-c3ccccc3)c2c1` are 25 µM and above 50 µM.
As for `Oc1cccc2ncn(-c3ccccc3)c12`, the concentration for half-maximal inhibition (IC50) in test [1] is above 50 µM; in test [2] it was 50 µM.
The corresponding values for `Nc1cccc2ncn(-c3ccccc3)c12` are above 50 µM and above 50 µM.
The corresponding values for `Oc1ccccc1-n1cnc2ccccc21` are above 50 µM and above 50 µM.
The corresponding values for `CCOC(=O)c1cccc(-n2cnc3ccccc32)c1` are above 50 µM and above 50 µM.
For the molecule `O=[N+]([O-])c1ccc2ncn(-c3ccccc3)c2c1`, the IC50 in test [1] turned out to be 50 µM; in test [2], 39 µM.
As for `O=Cc1ccc2c(c1)ncn2-c1ccccc1`, the IC50 in test [2] is above 50 µM.
As for `c1ccc2c(c1)ncn2-c1ccncc1`, the IC50 was 12 µM in test [1] and above 50 µM in test [2].
In test [1], `NC(=O)c1ccc2c(c1)ncn2-c1ccccc1` registered a half-inhibitory concentration (IC50) of 16 µM.
Take `c1ccc(C2=Nc3ccccc3NCC2)cc1`: the IC50 in test [1] and in test [2] was above 50 µM in each case.
Take `NC(=O)c1cccc(-n2cnc3ccccc32)c1`: the half-maximal inhibitory concentration (IC50) in test [1] and in test [2] was above 50 µM in each case.
`COC(=O)c1ccc2ncn(-c3ccccc3)c2c1`: the IC50 in test [2] is above 50 µM.
With `N#Cc1ccccc1-n1cnc2ccccc21`, the IC50 in test [1] and in test [2] was above 50 µM throughout.
In the case of `Nc1cccc2c1ncn2-c1ccccc1`, the IC50 in test [1] and in test [2] was above 50 µM in each case.
`COC(=O)c1ccc(-n2cnc3ccccc32)cc1` displayed an IC50 in test [2] of 50 µM. In other words, the double-digit micromolar range.
With `O=[N+]([O-])c1cccc(-n2cnc3ccccc32)c1`, the values for the IC50 in test [1] and in test [2] were 16 µM and 35 µM, respectively.
Consider `CCOC(=O)c1ccccc1-n1cnc2ccccc21`, for which the IC50 in test [1] and in test [2] was above 50 µM throughout.
For the molecule `Oc1cccc2c1ncn2-c1ccccc1`, the IC50 in test [3] is above 10 µM; in test [1], 11 µM; in test [2] it was above 50 µM.
Regarding `COc1ccc2c(c1)ncn2-c1ccccc1`, the figures for the half-inhibitory concentration (IC50) in test [3] and in test [1] were 1.9 µM and 0.43 µM, respectively.
The corresponding values for `Oc1ccc2c(c1)ncn2-c1ccccc1` are 0.13 µM and 0.44 µM.

The term IC50 denotes the point on the concentration scale where inhibition reaches its midpoint.
